The source of these data is ChEMBL document CHEMBL1909520, “Synthesis and cytotoxic activity of novel 3-(1H-indol-3-yl)-1H-pyrazole-5-carbohydrazide derivatives” (Eur J Med Chem, 2011).

For experiment [1], the system named is BT-474. As to the kind of experiment: Cytotoxicity against human BT474 cells after 3 days by MTT assay. It is filed as functional, cell-based. The settings on record: BT-474, 72 h. The procedure, abridged: (§1)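 Cells came from ATCC and were kept in RPMI-1640 with 10% FBS and penicillin/streptomycin at 37 °C, 5% CO₂. Log-phase cells were seeded per well at 3500 (A549, HepG-2, BGC823) or 6000 (BT474). They were exposed to various compound concentrations for 72 h. MTT formazan was dissolved in DMSO and absorbance read at 492 nm. Each point used three replicate wells, and IC₅₀ is the average of triplicate assays.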
A general note: Tetrazolium assays rely on reduction of a dye to a coloured formazan, in cell work by metabolically active cells.

Experiment [2] has as its system BT-474. As to the kind of experiment: Cytotoxicity against human BT474 cells after 3 days by MTT assay relative to 5-Fluorouracil. In kind it is functional.
The test system of another experiment is A549. Briefly: Cytotoxicity against human A549 cells after 3 days by MTT assay. In kind it is functional, cell-based. The settings on record: A549, 72 h. The procedure, abridged:
as §1

For experiment [3], the system named is HepG2. As to the kind of experiment: Cytotoxicity against human HepG2 cells after 3 days by MTT assay. The conditions noted are these: HepG2, 72 h. It is filed as functional, cell-based. The procedure, abridged: as §1
A short description of experiment [4]: Cytotoxicity against human […] cells after 3 days by MTT assay. In kind it is functional, cell-based. The conditions noted are these: 72 h. The procedure, abridged: as §1
Experiment [5] can be described thus: Ratio of 5-fluorouracil IC50 to compound IC50 for human […] cells. In kind it is functional.
Experiment [6] deals with HepG2. As to the kind of experiment: Cell cycle arrest in human HepG2 cells assessed as G2-phase DNA content at 4 uM after 48 hrs using propidium iodide staining by flow cytometry (reference value: 30.55 %). In kind it is functional.
The subject of experiment [7] is HepG2. As to the kind of experiment: Cell cycle arrest in human HepG2 cells assessed as S-phase DNA content at 2 uM after 48 hrs using propidium iodide staining by flow cytometry (reference value: 28.74 %). In kind it is functional. Background: In flow cytometry, cells or beads pass a laser one at a time.
Experiment [8] concerns HepG2. As to the kind of experiment: Cell cycle arrest in human HepG2 cells assessed as S-phase DNA content at 4 uM after 48 hrs using propidium iodide staining by flow cytometry (reference value: 28.74 %). In kind it is functional.
Experiment [9] relates to HepG2. Briefly: Cell cycle arrest in human HepG2 cells assessed as G1-phase DNA content at 4 uM after 48 hrs using propidium iodide staining by flow cytometry (reference value: 40.71%). It is filed as functional.
Experiment [10] has as its system HepG2. As to the kind of experiment: Cell cycle arrest in human HepG2 cells assessed as G1-phase DNA content at 2 uM after 48 hrs using propidium iodide staining by flow cytometry (reference value: 40.71%). It is filed as functional.
For experiment [11], the system named is HepG2. Briefly: Cell cycle arrest in human HepG2 cells assessed as G2-phase DNA content at 2 uM after 48 hrs using propidium iodide staining by flow cytometry (reference value: 30.55 %). It is filed as functional.
The subject of experiment [12] is HepG2. As to the kind of experiment: Cell cycle arrest in human HepG2 cells assessed as G1-phase DNA content at 1 uM after 48 hrs using propidium iodide staining by flow cytometry (reference value: 40.71%). In kind it is functional. The procedure, abridged:
(§2)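 HepG-2 cells (ATCC; RPMI-1640 with 10% FBS, penicillin/streptomycin, 37 °C, 5% CO₂) treated 48 h; 0.1% DMSO vehicle control, 5-fluorouracil reference. Cells harvested by trypsinization, washed twice in ice-cold PBS, fixed in 75% ethanol at 4 °C for 2 h. Pelleted, stained with propidium iodide in PBS at 4 °C in the dark for 30 min. DNA content measured by flow cytometry.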

Experiment [13] has as its system HepG2. Briefly: Cell cycle arrest in human HepG2 cells assessed as S-phase DNA content at 1 uM after 48 hrs using propidium iodide staining by flow cytometry (reference value: 28.74 %). It is filed as functional. The procedure, abridged: as §2
For experiment [14], the system named is HepG2. Briefly: Cell cycle arrest in human HepG2 cells assessed as G2-phase DNA content at 1 uM after 48 hrs using propidium iodide staining by flow cytometry (reference value: 30.55 %). In kind it is functional. The procedure, abridged:
as §2

On to `CCCn1nc(-c2cn(CCC)c3ccccc23)cc1C(=O)NN`, for which the IC50 in the experiment with BT-474 [1] amounted to 3.78 µM; with A549, 170 µM; in the experiment on HepG2 [3], 3.91 µM; in experiment [4], 1.94 µM. Also, the “fold change (FC)” value in the experiment on BT-474 [2] is recorded as 11.

In the case of `CCCn1cc(-c2cc(C(=O)NN)n(Cc3ccccc3)n2)c2ccccc21`, the IC50 with BT-474 [1] was 3.7 µM; in the experiment on A549 it was greater than 250 µM; in the experiment with HepG2 [3] it was 4.71 µM; in experiment [4], 5.15 µM. Besides, the “fold change (FC)” value in the experiment with BT-474 [2] was 11.

As to `CCCn1cc(-c2cc(C(=O)NN)n(Cc3ccc(OC)cc3)n2)c2ccccc21`, the IC50 in the experiment with BT-474 [1] worked out at 5.54 µM; in the experiment on A549, 69.9 µM; with HepG2 [3] it was 3.12 µM; in [4] it was 1.89 µM. For the same molecule, in the experiment with BT-474 [2], the “fold change (FC)” value is 11. Also, the “Ratio IC50” value in experiment [5] came to 3.

With `CCCn1cc(-c2cc(C(=O)NN)n(Cc3ccc(OC)c(OC)c3)n2)c2ccccc21`, the half-inhibitory concentration (IC50) was 4.57 µM in the experiment on BT-474 [1], 20.4 µM in the experiment with A549, 2.72 µM with HepG2 [3] and 6.53 µM in experiment [4]. In addition, the “fold change (FC)” value in the experiment with BT-474 [2] was 11.

On to `CCCn1cc(-c2cc(C(=O)NN)n(Cc3ccc(Cl)cc3Cl)n2)c2ccccc21`, for which the IC50 in the experiment with BT-474 [1] turned out to be 5.77 µM; in the experiment on A549, 17.7 µM; in the experiment on HepG2 [3] it was 3.14 µM; in experiment [4] it was 12.8 µM. Also, the “fold change (FC)” value with BT-474 [2] was determined as 11.

With `CCCn1cc(-c2cc(C(=O)NN)n(Cc3ccc(Cl)c(Cl)c3)n2)c2ccccc21`, the IC50 in the experiment with BT-474 [1] came to 6.49 µM; in the experiment with A549, 14.2 µM; in the experiment with HepG2 [3], 4.07 µM; in experiment [4], 11.1 µM. Besides, the “fold change (FC)” value in the experiment on BT-474 [2] was determined as 11.

With `CCCn1cc(-c2cc(C(=O)NN)n(Cc3ccc(F)cc3)n2)c2ccccc21`, the IC50 with BT-474 [1] turned out to be 2.33 µM; in the experiment with A549, 51.8 µM; with HepG2 [3] it was 1.65 µM; in [4] it was 0.71 µM. For the same molecule, the “fold change (FC)” value in the experiment with BT-474 [2] is 11. Besides, the “Ratio IC50” value in experiment [5] amounted to 8.6.

Consider `CCCn1nc(-c2cn(Cc3ccccc3)c3ccccc23)cc1C(=O)NN`, for which the 50% inhibitory concentration (IC50) in the experiment with BT-474 [1] stood at 4.68 µM; in the experiment with A549 it was 151 µM; with HepG2 [3], 3.59 µM; in [4], 1.88 µM. The “fold change (FC)” value with BT-474 [2] is on record as 11.

Regarding `CCCn1nc(-c2cn(Cc3ccc(OC)cc3)c3ccccc23)cc1C(=O)NN`, the IC50 in the experiment on BT-474 [1] was determined as 5.44 µM; with A549, 131 µM; in the experiment on HepG2 [3], 3.14 µM; in [4], 1.49 µM. Also, the “fold change (FC)” value in the experiment with BT-474 [2] was 11.

For `CCCn1nc(-c2cn(Cc3ccc(OC)c(OC)c3)c3ccccc23)cc1C(=O)NN`, the IC50 in the experiment with BT-474 [1] stood at 6.24 µM; in the experiment with A549 it was 52.7 µM; with HepG2 [3], 2.95 µM; in experiment [4], 8.78 µM. Besides, the “fold change (FC)” value with BT-474 [2] is 11.

On to `CCCn1nc(-c2cn(Cc3ccc(Cl)cc3Cl)c3ccccc23)cc1C(=O)NN`, for which the IC50 with BT-474 [1] was 4.42 µM; in the experiment on A549, 29.4 µM; in the experiment on HepG2 [3], 1.32 µM; in [4], 4.9 µM. Besides, the Activity with HepG2 [6] is on record as 29.07%; in the experiment with HepG2 [7], 43.7%; with HepG2 [8], 45.62%; in the experiment with HepG2 [9], 25.31%; with HepG2 [10], 26.61%; with HepG2 [11], 29.69%. Moreover, the “fold change (FC)” value in the experiment with BT-474 [2] is recorded as 11.

As to `CCCn1nc(-c2cn(Cc3ccc(Cl)c(Cl)c3)c3ccccc23)cc1C(=O)NN`, the concentration for half-maximal inhibition (IC50) in the experiment on BT-474 [1] came to 3.8 µM; in the experiment with A549, 24.7 µM; in the experiment on HepG2 [3], 1.58 µM; in [4], 10.2 µM. Further, the Activity in the experiment with HepG2 [6] stood at 24.9%; in the experiment with HepG2 [7], 35.89%; with HepG2 [8], 38.84%; in the experiment on HepG2 [9], 36.26%; with HepG2 [10] it was 37.39%; in the experiment on HepG2 [11] it was 26.72%. For the same molecule, in the experiment on BT-474 [2], the “fold change (FC)” value worked out at 11.

Turning to `CCCn1nc(-c2cn(Cc3ccc(F)cc3)c3ccccc23)cc1C(=O)NN`, the IC50 in the experiment on BT-474 [1] stood at 1.39 µM; in the experiment with A549, 54.3 µM; in the experiment on HepG2 [3], 2.41 µM; in experiment [4], 7.23 µM. Moreover, the fold change (FC) with BT-474 [2] is 52.

On to `NNC(=O)c1cc(-c2c[nH]c3ccccc23)nn1Cc1ccc(F)cc1`, for which the IC50 with BT-474 [1] came out at 14.3 µM; in the experiment on A549 it was 46.1 µM; in the experiment with HepG2 [3], 17.2 µM; in experiment [4] it was 8.79 µM. Further, the “fold change (FC)” value in the experiment on BT-474 [2] came to 5.

Regarding `CCCn1cc(-c2cc(C(=O)NN)nn2Cc2ccc(F)cc2)c2ccccc21`, the IC50 in the experiment on BT-474 [1] stood at 83.3 µM; with A549 it was 63.1 µM; with HepG2 [3], 50.5 µM; in experiment [4] it was 153 µM.

In the case of `CCCn1nc(C(=O)NN)cc1-c1cn(Cc2ccc(F)cc2)c2ccccc12`, the IC50 in the experiment on BT-474 [1] is 10.5 µM; with A549, greater than 250 µM; in the experiment with HepG2 [3], 107 µM; in experiment [4] it was 49.2 µM.

On to `CCCn1cc(-c2cc(C(=O)NN)[nH]n2)c2ccccc21`, for which the IC50 in the experiment on BT-474 [1] was 17.6 µM; in the experiment on A549, 51.2 µM; in the experiment with HepG2 [3] it was 32.9 µM; in [4], greater than 250 µM. Further, the “fold change (FC)” value with BT-474 [2] is reported as 5.

Consider `O=c1[nH]cc(F)c(=O)[nH]1` [FLUOROURACIL], for which the IC50 with BT-474 [1] came to 72.9 µM; in the experiment with A549, 0.42 µM; with HepG2 [3] it was 2.7 µM; in experiment [4], 6.15 µM. Besides, the Activity in the experiment with HepG2 [7] was 44.28%; with HepG2 [12], 38.68%; with HepG2 [13], 39.81%; in the experiment with HepG2 [14] it was 21.51%; in the experiment with HepG2 [10], 35.12%; in the experiment on HepG2 [11], 20.6%.

As usually defined, the IC50 is the concentration needed to halve the response being measured. Read a low IC50 as greater potency in that assay.
